# Unmarked numbers belong to inactive results.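 How the source made its calls, unless noted: active means growth inhibition above a set limit, 3 SD over mean compound inhibition, in both replicates (cut at about 43% in these data); inconclusive means above the limit in only one replicate; inactive means at or below the limit in both replicates.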
# Experiment: OD615 S. cerevisiae growth inhibition, permissive medium, pilot counter-assay, permissive growth control for S. cerevisiae lifespan shortening project (AID 705;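 active means growth inhibition above 25% in both replicates, a cutoff set 3 SD above the mean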)
# Details: OD615, 24 h, at 10 µM, active compounds read high
# How it was run: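 assay system = Saccharomyces cerevisiae strain carrying genetically modified DeaD replicative-lifespan system | medium = SC raffinose/galactose permissive medium | dosing = 10 µM single dose, 0.25% DMSO | schedule = 24 h compound exposure at 30 °C after 4 h pre-growth | measured by = OD at 615 nm | read-out basis = growth inhibition from lowered OD615 after 24 h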
row,Compound,growth inhibition [%]
1,CCOc1ccccc1C(=O)Nc1ccc2nc(N3CCN(c4ncccn4)CC3)cc(C)c2c1,5.8
2,COc1ccccc1-n1c(CNC(=O)c2ccccc2)nnc1SCC(=O)Nc1nnc(C)s1,3.6
3,CCOC(=O)C1=C(N)OC2=C(C(=O)CC(C)(C)C2)C1C1CCCCC1 (centres undefined),-13.2
4,CCCc1nnc(NC(=O)c2ccncc2)s1,-5.46
5,CC(C)Oc1ccc(NC(=O)Oc2ccccc2)cc1,-4.28
6,CCOC(=O)c1[nH]c(C)c(C(=O)N2CCOCC2)c1C,-6.62
7,Nc1ccc(S(=O)(=O)N2CCCc3ccccc32)cc1,-18.7
8,COc1cccc(CSc2nc3sc(C)c(C)c3c(=O)n2Cc2ccco2)c1,6.35
9,CCc1ccccc1S(=O)(=O)Cc1ccc(C(=O)N2CCN(c3ccccc3OC)CC2)o1,-12.5
10,COc1ccc(OCCn2c(NC(=O)c3ccco3)nc3ccccc32)cc1,2.63
11,COc1cc2c(cc1OC)C(C)N(C(=O)c1cc3ccccc3o1)CC2 (centres undefined),-11.9
12,O=C(Cn1c(=O)sc2ccccc21)NCc1ccccn1,1.44
13,COc1ccc(-c2noc(-c3cc(C)cc(C)c3)n2)cc1OC,-16.5
14,CCn1c(C(C)NC(=O)c2cccc(C)c2)nc2ccccc21 (centres undefined),-8.83
15,CN1CSC2=C(C#N)C(c3cccc(OCc4ccccc4)c3)CC(=O)N2C1 (centres undefined),-5.43
16,Cc1cccc(N2CCN(C(=O)c3cc4c(C)nc5ccccc5c4o3)CC2)c1C,-8.18
17,c1ccc(CNc2ncnc3nc[nH]c23)nc1,-12.5

# Experiment: Restrictive medium S. cerevisiae growth inhibition, OD615, pilot screen of yeast lifespan reduction project, restrictive growth control (AID 706);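 further: modified DeaD lifespan yeast strain shifted to restrictive glucose medium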
# Details: OD615, 48 h, at 10 µM, active compounds read high
# How it was run: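 Buffer or medium: CSMM-D glucose medium. Material: genetically modified Saccharomyces cerevisiae, DeaD replicative lifespan assay strain. Times: 48 h compound exposure at 30 °C. Measured by: optical density at 615 nm.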
row,Compound,growth inhibition [%]
1,CCCOC(=O)c1ccc(NC(=O)CCC(=O)OCC)cc1,0.845
2,Cc1ccc(-c2nn(-c3ccccc3)cc2C2SCC(=O)N2Cc2ccccc2)o1 (centres undefined),-9.89
3,CN(C)c1ccc(-c2noc(C3CCN(S(=O)(=O)c4cccc(Cl)c4)CC3)n2)cc1,-11.7
4,COc1cc(OC)c(NC(=O)CS(=O)(=O)Cc2nc(-c3ccc(C)cc3)oc2C)cc1Cl,-17
5,COC(=O)c1c(NC(=O)C2CC2)sc2c1CCCC2,17
6,C(#Cc1ccccc1)CN1CCN(c2ccccn2)CC1,-2.65
7,CCN1CCN(CC(=O)Nc2cccc(C)c2)C(=O)C1=O,-0.21
8,CN(C)c1ccc(CN(C)C2CCCCC2)cc1,-6.2
9,Cc1c(S(=O)(=O)N2CCc3ccccc3C2)c(=O)n(C)c(=O)n1C,-10.4
10,CCOC(=O)C1Cn2c(nc3c(c2=O)C2(CCCC2)Cc2ccccc2-3)S1 (centres undefined),-1.87
11,Cc1cccc(-c2noc(CN(C(=O)c3c(-c4ccccc4Cl)noc3C)C(C)C)n2)c1,-13
12,CCOC(=O)c1cc2c(=O)n3ccccc3nc2n(Cc2ccco2)c1=NC(=O)c1cccnc1,14
13,Cc1ccc(C)c(C(=O)Nc2c(C(N)=O)oc3ccccc23)c1,-1.59
14,Clc1ccccc1-c1nnc2sc(-c3ccncc3)nn12,19.3
15,COC(=O)c1ccc2c(c1)N(Cc1ccccc1F)C(=O)c1ccccc1S2=O (centres undefined),-2.4
16,CCOc1ccccc1C(=O)Nc1ccc2nc(N3CCN(c4ncccn4)CC3)cc(C)c2c1,-4.81

row,Compound,growth inhibition [%]
1,COc1ccccc1-n1c(CNC(=O)c2ccccc2)nnc1SCC(=O)Nc1nnc(C)s1,0.83
2,CCOC(=O)C1=C(N)OC2=C(C(=O)CC(C)(C)C2)C1C1CCCCC1 (centres undefined),-4.08
3,CCCc1nnc(NC(=O)c2ccncc2)s1,-3.19
4,CC(C)Oc1ccc(NC(=O)Oc2ccccc2)cc1,-8.55
5,CCOC(=O)c1[nH]c(C)c(C(=O)N2CCOCC2)c1C,-4.17
6,Nc1ccc(S(=O)(=O)N2CCCc3ccccc32)cc1,-24
7,COc1cccc(CSc2nc3sc(C)c(C)c3c(=O)n2Cc2ccco2)c1,2.66
8,CCc1ccccc1S(=O)(=O)Cc1ccc(C(=O)N2CCN(c3ccccc3OC)CC2)o1,-21.1
9,COc1ccc(OCCn2c(NC(=O)c3ccco3)nc3ccccc32)cc1,9.83
10,COc1cc2c(cc1OC)C(C)N(C(=O)c1cc3ccccc3o1)CC2 (centres undefined),10.2
11,O=C(Cn1c(=O)sc2ccccc21)NCc1ccccn1,-6.78
12,COc1ccc(-c2noc(-c3cc(C)cc(C)c3)n2)cc1OC,-30.9
13,CCn1c(C(C)NC(=O)c2cccc(C)c2)nc2ccccc21 (centres undefined),5.38
14,CN1CSC2=C(C#N)C(c3cccc(OCc4ccccc4)c3)CC(=O)N2C1 (centres undefined),20.4
15,Cc1cccc(N2CCN(C(=O)c3cc4c(C)nc5ccccc5c4o3)CC2)c1C,-1.81
16,c1ccc(CNc2ncnc3nc[nH]c23)nc1,-1.55

# — PubChem BioAssay
